Data on 47 compounds can be found in PubChem BioAssay AID623961 (The Scripps Research Institute Molecular Screening Center, 2012).

Several values for one entry are separate records, joined by “and”; a condition that tells them apart may be missing. Equal entries are not always repeated. Activity calls are given as the source filed them.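 Rule for the calls: active = mean cell viability below 80%; inactive = the rest.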

The test system of the assay is Huh-7.5 Rluc-replicon viability, CellTiter-Glo ATP, 72 h. The experiment in a line: Huh-7.5 replicon viability loss – cell-based, luminescence, cytotoxicity control for HCV NS3 helicase inhibitor project, late-stage follow-up (AID 623961). The settings on record: at 10 µM; stronger effect = lower value. In a few lines:
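Assay system: Huh-7.5 cells with HCV RLuc replicon. Times: cell attachment 4-5 h, compound exposure 72 h at 37 °C, 5% CO2. Signal: ATP luminescence after 30 min lysis at 23 °C. Buffer or medium: growth medium, replaced before viability reagent. Compound: 10 µM single concentration, 0.5% DMSO.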
On the technique in general: Replicon systems follow genome replication, usually without infectious particles.
With `CC(=O)Nc1ccc(-c2nc3ccc(-c4nc5ccc(C)c(S(=O)(=O)O)c5s4)cc3s2)cc1`, the viability is 102% (inactive).

Take `Cc1ccc2nc(-c3ccc4nc(-c5ccc(NC(=O)c6ccc7ccccc7c6)cc5)sc4c3)sc2c1S(=O)(=O)O`: the viability was 87% (inactive) and 99% (inactive).

With `Cc1ccc2nc(-c3ccc4nc(-c5ccc(NC(=O)c6ccc(NC(=O)OCC7c8ccccc8-c8ccccc87)cc6)cc5)sc4c3)sc2c1S(=O)(=O)O`, the viability was 92% (inactive). As to `Cc1ccc2nc(-c3ccc4nc(-c5ccc(NC(=O)c6ccncc6)cc5)sc4c3)sc2c1S(=O)(=O)O`, the viability is 117% (inactive).

In the case of `COc1ccc(S(=O)(=O)Nc2ccc(-c3nc4ccc(-c5nc6ccc(C)c(S(=O)(=O)O)c6s5)cc4s3)cc2)cc1`, the viability was 75%. Consider `Cc1ccc2nc(-c3ccc4nc(-c5ccc(NCc6ccccc6)cc5)sc4c3)sc2c1S(=O)(=O)O`, for which the viability was 109% (inactive).

Consider `Cc1ccc2nc(-c3ccc4nc(-c5ccc(NC(=O)c6cc(F)ccc6C(F)(F)F)cc5)sc4c3)sc2c1S(=O)(=O)O`, for which the viability is 118% (inactive). To `Cc1ccc2nc(-c3ccc(NC(=O)c4ccc(C(F)(F)F)cc4)cc3)sc2c1S(=O)(=O)O` belongs 102% (inactive). To `Cc1cc2sc(-c3ccc4nc(-c5ccc(N)cc5)sc4c3)nc2cc1S(=O)(=O)O` belongs 87% (inactive).

Regarding `Cc1ccc2nc(-c3ccc4nc(-c5ccc(NC(=O)c6cc(C(F)(F)F)cc(C(F)(F)F)c6)cc5)sc4c3)sc2c1S(=O)(=O)O`, the viability was 122% (inactive).

`COc1cccc2c(=O)c3cc(Cl)cc(C(=O)Nc4cc(Cl)ccn4)c3[nH]c12`: the viability was 79%.

Turning to `COC(=O)c1ccc(C(=O)Nc2ccc(-c3nc4ccc(-c5nc6ccc(C)c(S(=O)(=O)O)c6s5)cc4s3)cc2)cc1`, the viability is 101% (inactive). The figure for `Cc1ccc2nc(-c3ccc4nc(-c5ccc(NC(=O)c6cccc(C(F)(F)F)c6)cc5)sc4c3)sc2c1S(=O)(=O)O` is 121% (inactive); for `Cc1ccc2nc(-c3ccc4nc(-c5ccc(NC(=O)c6ccc7ncoc7c6)cc5)sc4c3)sc2c1S(=O)(=O)O` it is 114% (inactive); for `CCOc1ccc2c(NNC(=O)c3cnccn3)c3c(nc2c1)CCCC3` it is 31%. Regarding `Cc1ccc2nc(-c3ccc4nc(-c5ccc(NC(=O)c6cccc7ccccc67)cc5)sc4c3)sc2c1S(=O)(=O)O`, the viability is 103% (inactive). For `Cc1ccc2nc(-c3ccc4nc(-c5ccc(NC(=O)c6ccc7nc(-c8ccc(NC(=O)OCC9c%10ccccc%10-c%10ccccc%109)cc8)sc7c6)cc5)sc4c3)sc2c1S(=O)(=O)O`, the viability is 90% (inactive) and 95% (inactive). To `Cc1ccc2c(sc(-c3ccc4c(c3)sc(-c3ccc5c(c3)sc(-c3ccc(N(C)C)cc3)[n+]5C)[n+]4C)[n+]2C)c1S(=O)(=O)O` (tested in a mixture with another compound) belongs 83% (inactive); to `Cc1ccc2nc(-c3ccc4nc(-c5ccc(NC(=O)Nc6ccccc6)cc5)sc4c3)sc2c1S(=O)(=O)O`, 108% (inactive); to `Cc1ccc2nc(-c3ccc4nc(-c5ccc(NC(=O)c6cccc(C(F)(F)F)c6F)cc5)sc4c3)sc2c1S(=O)(=O)O`, 122% (inactive).

With `Cc1ccc2nc(-c3ccc(NC(=O)c4ccc(N)cc4)cc3)sc2c1S(=O)(=O)O`, the viability was 103% (inactive). For the compound `Cc1ccc2nc(-c3ccc4nc(-c5ccc(NC(=O)Nc6ccc(Cl)cc6)cc5)sc4c3)sc2c1S(=O)(=O)O`, the viability is 98% (inactive). As to `Cc1ccc2nc(-c3ccc4nc(-c5ccc(NC(=O)c6ccccc6)cc5)sc4c3)sc2c1S(=O)(=O)O`, the viability was 88% (inactive). To `O=C(CCCCCCC(=O)Nc1ccc(-c2nc3ccccc3[nH]2)cc1)Nc1ccc(-c2nc3ccccc3[nH]2)cc1` belongs 31%; to `Cc1ccc2nc(-c3ccc4nc(-c5ccc(NC(=O)c6ccc(C(C)(C)C)cc6)cc5)sc4c3)sc2c1S(=O)(=O)O`, 87% (inactive). The figure for `Cc1ccc2nc(-c3ccc(N)cc3)sc2c1S(=O)(=O)O` is 104% (inactive); for `COc1ccc2sc(NC(=O)c3ccc4ncsc4c3)nc2c1` it is 50%. The figure for `CCN(CC)c1ccc(-c2nc3ccc(C)c(S(=O)(=O)O)c3s2)cc1` is 99% (inactive). For `Cc1ccc2nc(-c3ccc(NC(=O)c4ccc(NC(=O)Nc5ccccc5)cc4)cc3)sc2c1S(=O)(=O)O`, the viability was 113% (inactive). To `Cc1ccc2nc(-c3ccc4nc(-c5ccc(NC(=O)c6ccc(Cl)c(Cl)c6)cc5)sc4c3)sc2c1S(=O)(=O)O` belongs 114% (inactive); to `Cc1ccc2nc(-c3ccc4nc(-c5ccc(N)cc5)sc4c3)sc2c1S(=O)(=O)O`, 85% (inactive) and 105% (inactive) and 95% (inactive). To `Cc1ccc2nc(-c3ccc4nc(-c5ccc(NC(=S)Nc6ccccc6)cc5)sc4c3)sc2c1S(=O)(=O)O` belongs 98% (inactive); to `Cc1ccc2nc(-c3ccc4nc(-c5ccc(NC(=O)c6ccc(C(F)(F)F)c(F)c6)cc5)sc4c3)sc2c1S(=O)(=O)O`, 129% (inactive).

With `O=C(Nc1nc2ccc(Br)cc2s1)c1ccc2ncsc2c1`, the viability is 89% (inactive). For the compound `Cc1ccc2nc(-c3ccc4nc(-c5ccc(NC(=O)c6ccc(F)cc6)cc5)sc4c3)sc2c1S(=O)(=O)O`, the viability was 94% (inactive). Regarding `Cc1ccc2nc(-c3ccc(NC(=O)c4ccc(NC(=O)c5ccc(C(F)(F)F)cc5)cc4)cc3)sc2c1S(=O)(=O)O`, the viability is 97% (inactive). Consider `Cc1ccc(C(=O)Nc2ccc(-c3nc4ccc(-c5nc6ccc(C)c(S(=O)(=O)O)c6s5)cc4s3)cc2)cc1`, for which the viability is 87% (inactive). The figure for `Cc1ccc2nc(-c3ccc4nc(NC(=O)c5ccc6ncoc6c5)sc4c3)sc2c1` is 28%.

Take `Cc1ccc2nc(-c3ccc4nc(-c5ccc(NS(=O)(=O)c6ccc(C(F)(F)F)cc6)cc5)sc4c3)sc2c1S(=O)(=O)O`: the viability is 101% (inactive). To `Cc1ccc2nc(-c3ccc4nc(-c5ccc(NC(=O)Nc6ccc(F)cc6)cc5)sc4c3)sc2c1S(=O)(=O)O` belongs 93% (inactive); to `Cc1ccc2nc(-c3ccc(NC(=O)c4ccc(NC(=O)c5ccc(N)cc5)cc4)cc3)sc2c1S(=O)(=O)O`, 112% (inactive); to `COc1ccc(C(=O)Nc2ccc(-c3nc4ccc(-c5nc6ccc(C)c(S(=O)(=O)O)c6s5)cc4s3)cc2)cc1`, 85% (inactive).

In the case of `Cc1ccc2nc(-c3ccc(NC(=O)c4ccc(NC(=S)Nc5ccccc5)cc4)cc3)sc2c1S(=O)(=O)O`, the viability was 106% (inactive). The figure for `Cc1ccc2nc(-c3ccc(NC(=O)c4ccc(NC(=O)OCC5c6ccccc6-c6ccccc65)cc4)cc3)sc2c1S(=O)(=O)O` is 108% (inactive).

On to `Cc1ccc2nc(-c3ccc4nc(-c5ccc(NC(=O)c6ccc(CNC(=O)OCC7c8ccccc8-c8ccccc87)cc6)cc5)sc4c3)sc2c1S(=O)(=O)O`, for which the viability is 102% (inactive).

Take `Cc1ccc2nc(-c3ccc4nc(-c5ccc(NC(=O)c6ccc(Cl)cc6)cc5)sc4c3)sc2c1S(=O)(=O)O`: the viability is 84% (inactive). The figure for `CS(=O)(=O)c1ccc2nc(NC(=O)c3ccc4ncsc4c3)sc2c1` is 41%.

One may read the viability as a read-out of living cells in per cent, often relative to untreated cells.
